Laboratory results from ChEMBL document CHEMBL1125309, “Discovery of a novel class of orally active, non-peptide angiotensin II antagonists” (J Med Chem, 1992).
Each block holds one compound with its values, some of them ahead of it.

Columns and labels:
[1] = biological target: T1, Type-1 angiotensin II receptor (Oryctolagus cuniculus, UniProt P34976); experiment: Compound was evaluated for in vitro potency against angiotensin II receptor, type 1 in isolated rabbit aorta; value ranges from 8.08-8.22; conditions: read-out: pA2 (converted)
T1 sequence (P34976 whole entry): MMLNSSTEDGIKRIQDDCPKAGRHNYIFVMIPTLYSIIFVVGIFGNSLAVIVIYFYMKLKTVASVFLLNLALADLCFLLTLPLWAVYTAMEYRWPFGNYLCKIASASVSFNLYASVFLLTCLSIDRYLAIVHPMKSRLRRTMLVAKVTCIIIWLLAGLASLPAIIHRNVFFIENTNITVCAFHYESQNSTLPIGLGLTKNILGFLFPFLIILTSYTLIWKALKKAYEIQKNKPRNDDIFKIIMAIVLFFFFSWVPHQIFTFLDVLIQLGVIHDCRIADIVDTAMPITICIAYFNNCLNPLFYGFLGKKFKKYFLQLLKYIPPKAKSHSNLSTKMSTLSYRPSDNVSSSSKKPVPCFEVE
Method in brief: (§1)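 Isolated rabbit aortic ring preparation contracted with angiotensin II; concentration–response curves to AII run in the presence of antagonist; parallel rightward shifts analysed by Schild analysis to give pA2 and slope.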

[2] = biological target: T2, Type-1 angiotensin II receptor B (Rattus norvegicus, UniProt P29089); experiment: Compound was evaluated for binding affinity against angiotensin II receptor, type 1 in rat liver
T2 sequence (P29089 whole entry): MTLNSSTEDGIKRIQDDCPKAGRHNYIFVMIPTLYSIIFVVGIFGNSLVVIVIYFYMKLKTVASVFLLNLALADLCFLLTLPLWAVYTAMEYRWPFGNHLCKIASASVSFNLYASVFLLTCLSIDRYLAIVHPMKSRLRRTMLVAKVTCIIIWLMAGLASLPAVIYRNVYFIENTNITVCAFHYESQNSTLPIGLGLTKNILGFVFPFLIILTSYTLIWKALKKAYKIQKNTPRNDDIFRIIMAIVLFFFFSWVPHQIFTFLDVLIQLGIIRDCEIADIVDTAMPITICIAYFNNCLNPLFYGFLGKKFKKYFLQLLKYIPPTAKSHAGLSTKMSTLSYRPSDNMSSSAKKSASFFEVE

[3] = biological target: T1, Type-1 angiotensin II receptor; experiment: Compound was evaluated for in vitro potency against Angiotensin II receptor, type 1 in isolated rabbit aorta; value ranges from 7.13-7.17; conditions: read-out: pA2 (converted); method in brief: as §1
[4] = biological target: T1, Type-1 angiotensin II receptor; experiment: Compound was evaluated for in vitro potency against Angiotensin II receptor, type 1 in isolated rabbit aorta; value ranges from 5.53-5.69; conditions: read-out: pA2 (converted); method in brief: as §1
[5] = biological target: T1, Type-1 angiotensin II receptor; experiment: Compound was evaluated for in vitro potency against angiotensin II receptor, type 1 in isolated rabbit aorta; type: tissue-based; conditions: read-out: pA2 (converted); method in brief: as §1
[6] = biological target: T2, Type-1 angiotensin II receptor B; experiment: Compound was evaluated for binding affinity against AT1 receptor in rat liver
Method in brief: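 Displacement of [125I]saralasin from AT1 receptors in rat liver membranes; compounds tested at multiple concentrations as required; Ki derived from the binding curves.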

[7] = biological target: T1, Type-1 angiotensin II receptor; experiment: Compound was evaluated for in vitro potency against AT1 receptor in isolated rabbit aorta; value ranges from 7.91-7.97; conditions: read-out: pA2 (converted); method in brief: as §1
[8] = biological target: T1, Type-1 angiotensin II receptor; experiment: Compound was evaluated for in vitro potency against angiotensin II receptor, type 1 in isolated rabbit aorta; value ranges from 8.70-8.83; conditions: read-out: pA2 (converted); method in brief: as §1

- Kb [1]: 8.32 nM
- Ki [2]: 122 nM
Compound: CCCCN(Cc1ccc(-c2ccccc2-c2nnn[nH]2)cc1)c1nc(C)ccc1C(=O)O

- Kb [3]: 74.1 nM
Compound: CCCCc1ncc(C(=O)O)c(N(C)Cc2ccc(-c3ccccc3-c3nn[nH]n3)cc2)n1

- Kb [4]: 2950 nM
Compound: O=C(O)c1cncnc1NCc1ccc(-c2ccccc2-c2nn[nH]n2)cc1

- Ki [2]: 15.3 nM
Compound: CCCCN(Cc1ccc(-c2ccccc2-c2nn[nH]n2)cc1)c1nc(C)ncc1C(=O)O

- Kb [5]: 0.316 nM
Compound: CCCCN(Cc1ccc(-c2ccccc2-c2nn[nH]n2)cc1)c1ncccc1C(=O)O

- Ki [6]: 198 nM
- Kb [7]: 12.3 nM
Compound: CCCCc1ncc(C(=O)O)c(NCc2ccc(-c3ccccc3-c3nn[nH]n3)cc2)n1

- Kb [5]: 0.117 nM
- Ki [2]: 3.13 nM
Compound: CCCCN(Cc1ccc(-c2ccccc2-c2nnn[nH]2)cc1)c1ncncc1C(=O)O

- Ki [2]: 0.76 nM
Compound: CCCN(Cc1ccc(-c2ccccc2-c2nnn[nH]2)cc1)c1ncccc1C(=O)O

- Ki [2]: 2.78 nM
Compound: CCCN(Cc1ccc(-c2ccccc2-c2nn[nH]n2)cc1)c1nc(C)ncc1C(=O)O

- Kb [8]: 2 nM
Compound: CCN(Cc1ccc(-c2ccccc2-c2nn[nH]n2)cc1)c1ncccc1C(=O)O
